To fix the notation:
B1: Osa-1-4 twister ribozyme (parent)
chain: CCGCCUAACACUGCCAAUGCCGGUCCCAAGCCCGGAUAAAAGUGGAGGGGGCGG

In the data set the parent is B1. As to the kind of experiment: self-cleavage, relative activity (ratio to wild type); higher = more cleavage; co-transcriptional. In short, it runs like this:
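Relative activity is the fraction cleaved divided by that of the wild-type ribozyme. The library came from a DNA template for a 54-nucleotide Oryza sativa twister ribozyme, doped at the 48 positions downstream of the cleavage site with 97 % wild-type base and 1 % of each other base. After 2 h of in vitro transcription at 37 °C with co-transcriptional self-cleavage, the RNA was reverse-transcribed with a template-switching oligonucleotide, amplified by PCR and deep-sequenced, and reads with or without upstream sequence gave the cleavage status.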
Take A39C A8U: the self-cleavage turned out to be 0.1. Next, A39C U12C: 0.11; A39C U12G: 0.11; A39C U12A: 0.44. Regarding A39G G13A, the self-cleavage came to 0.07. Regarding A39G G13C, the self-cleavage stood at 0.03. Turning to A39G G13U, the self-cleavage amounted to 0.03. For the variant A38U G51C, the self-cleavage is 0.09.

Turning to A38U G51U, the self-cleavage is 0.32. The value for A38U G51A was 0.63; that for A39C G22A was 0.78. Regarding A39C G22C, the self-cleavage was 0.05. The value for A39C G22U was 0.41; that for A38U G22U was 0.89; that for A38U G22A was 1. On to A38U G22C, for which the self-cleavage turned out to be 0.08. Next, A39C C14G: 0.05; A39C C14A: 0.08; A39C C14U: 0.11. Next, A39C G44A: 0.71. The value for A39C G44U was 0.88; that for A39C G44C was 0.93; that for A39C G30C was 0.04. On to A39C G30A, for which the self-cleavage came out at 0.04. With A39C G30U, the self-cleavage is 0.03.

Consider A38U U18A, for which the self-cleavage was found to be 0.92. For the variant A38U U18C, the self-cleavage came out at 0.93. With A38U U18G, the self-cleavage was determined as 0.85. As for A38U G44C, the self-cleavage came to 0.96. Consider A38U G44A, for which the self-cleavage was determined as 0.92. Next, A38U G44U: 0.89; A39C C27A: 0.11; A39C C27G: 0.06. The value for A39C C27U was 0.09; that for A39C C33G was 0.07; that for A39C C33A was 0.06.

As for A39C C33U, the self-cleavage came to 0.38. The value for A38U U12G was 0.31; that for A38U U12A was 0.86; that for A38U U12C was 0.4. A39C C11G: the self-cleavage was found to be 0.21. On to A39C C11A, for which the self-cleavage amounted to 0.26. A39C C11U: the self-cleavage turned out to be 0.74.

Consider A39C G54A, for which the self-cleavage came to 0.62. As for A39C G54U, the self-cleavage came to 0.65.

Take A39C G54C: the self-cleavage worked out at 0.6. A38U C31U: the self-cleavage came out at 0.75. The value for A38U C31A was 0.03; that for A38U C31G was 0.08; that for A38U G49C was 0.05. In the case of A38U G49A, the self-cleavage was found to be 0.12.

Regarding A38U G49U, the self-cleavage came to 0.09. The value for A39C G23C was 0.04. The value for A39C G23U was 0.05. As to A39C G23A, the self-cleavage was determined as 0.12.

For the variant A39G G30C, the self-cleavage was determined as 0.05. For the variant A39G G30U, the self-cleavage was determined as 0.04. As to A39G G30A, the self-cleavage is 0.05. Turning to A39C G53C, the self-cleavage was 0.06. The value for A39C G53U was 0.12. Regarding A39C G53A, the self-cleavage was 0.37.

On to A39C G42C, for which the self-cleavage is 0.09. The value for A39C G42U was 0.05; that for A39C G42A was 0.1.

For the variant A39C C15G, the self-cleavage came to 0.16. Regarding A39C C15U, the self-cleavage was determined as 0.57. A39C C15A: the self-cleavage was 0.23. On to A38U G50U, for which the self-cleavage stood at 1.01.

Regarding A38U G50C, the self-cleavage is 0.99.

As for A38U G50A, the self-cleavage came out at 0.64. Next, A39G A41G: 0.46.

A39G A41C: the self-cleavage stood at 0.6. With A39G A41U, the self-cleavage stood at 0.95. The value for A39C G13U was 0.03; that for A39C G13A was 0.06; that for A39C G13C was 0.02.

Take A39C U18C: the self-cleavage is 0.96. The value for A39C U18A was 0.93. The value for A39C U18G was 0.83; that for A39C G19C was 0.06; that for A39C G19A was 0.28.

With A39C G19U, the self-cleavage is 0.11. As to A38U, the self-cleavage came to 1.01. The value for A38U A40U was 0.55; that for A38U A40C was 0.06. Next, A38U A40G: 0.64; A39G C27G: 0.07; A39G C27U: 0.11.

Regarding A39G C27A, the self-cleavage came out at 0.09. As for A39G C26A, the self-cleavage was 0.06. Next, A39G C26U: 0.55; A39G C26G: 0.25; A39G G19U: 0.26.

For the variant A39G G19C, the self-cleavage turned out to be 0.31. On to A39G G19A, for which the self-cleavage was determined as 0.7. Turning to A39C C20A, the self-cleavage was determined as 0.87.

In the case of A39C C20G, the self-cleavage came out at 0.1. As to A39C C20U, the self-cleavage is 0.94. A39G C20U: the self-cleavage was 0.96. The value for A39G C20A was 0.91.

As for A39G C20G, the self-cleavage was found to be 0.13. Next, A39G C9G: 0.66. Take A39G C9A: the self-cleavage stood at 0.39. Take A39G C9U: the self-cleavage amounted to 0.73. The value for A39G G22C was 0.08; that for A39G G22A was 0.95. The value for A39G G22U was 0.26; that for A38U G42C was 0.17. Next, A38U G42A: 0.6; A38U G42U: 0.08. Turning to A38U C52A, the self-cleavage came out at 1. For A38U C52U, the self-cleavage was determined as 1.01. For A38U C52G, the self-cleavage worked out at 0.98. The value for A39G A40U was 0.16. Next, A39G A40C: 0.05; A39G A40G: 0.36; A38U C21A: 0.53. For the variant A38U C21G, the self-cleavage amounted to 0.06. For the variant A38U C21U, the self-cleavage is 0.99. The value for A39G C14G was 0.12; that for A39G C14A was 0.08; that for A39G C14U was 0.11. The value for A39G C33A was 0.08; that for A39G C33G was 0.07. On to A39G C33U, for which the self-cleavage came out at 0.63. Next, A38U U37G: 1.03; A38U U37A: 1.03. The value for A38U U37C was 1.04. Next, A39C G35U: 0.84; A39C G35C: 0.14; A39C G35A: 0.78.

Turning to A39C G47U, the self-cleavage was 0.1. The value for A39C G47A was 0.08; that for A39C G47C was 0.06. The value for A39C G45C was 0.05; that for A39C G45A was 0.08. The value for A39C G45U was 0.06. Turning to A38U C32A, the self-cleavage came out at 0.08. Next, A38U C32U: 0.11; A38U C32G: 0.12. The value for A38U A41G was 0.64; that for A38U A41U was 0.98; that for A38U A41C was 0.89. Next, A39C G50A: 0.64; A39C G50C: 0.67. Turning to A39C G50U, the self-cleavage worked out at 1. The value for A38U G54C was 0.89. The value for A38U G54U was 0.95; that for A38U G54A was 0.93. For the variant A38U A7C, the self-cleavage worked out at 0.05. Take A38U A7G: the self-cleavage was found to be 0.24. On to A38U A7U, for which the self-cleavage turned out to be 0.12.

On to A38U C20G, for which the self-cleavage was 0.15. With A38U C20U, the self-cleavage stood at 0.98. The value for A38U C20A was 0.82; that for A39C C21A was 0.22; that for A39C C21U was 0.97. The value for A39C C21G was 0.08; that for A39C A7C was 0.06; that for A39C A7U was 0.06.

With A39C A7G, the self-cleavage was 0.12. The value for A39C A40C was 0.1; that for A39C A40G was 0.59; that for A39C A40U was 0.85. In the case of A39C A46G, the self-cleavage is 0.05. Next, A39C A46C: 0.04; A39C A46U: 0.07.

Source of the values: the RNAGym collection of RNA variant scans (doi:10.1002/anie.201605470).
